What was measured:
[1] = target: T1, horseradish peroxidase (HRP) (Armoracia rusticana, UniProt P00433); test: Inhibition of HRP activity; format: biochemical
T1 sequence (P00433 31-338 limits assumed): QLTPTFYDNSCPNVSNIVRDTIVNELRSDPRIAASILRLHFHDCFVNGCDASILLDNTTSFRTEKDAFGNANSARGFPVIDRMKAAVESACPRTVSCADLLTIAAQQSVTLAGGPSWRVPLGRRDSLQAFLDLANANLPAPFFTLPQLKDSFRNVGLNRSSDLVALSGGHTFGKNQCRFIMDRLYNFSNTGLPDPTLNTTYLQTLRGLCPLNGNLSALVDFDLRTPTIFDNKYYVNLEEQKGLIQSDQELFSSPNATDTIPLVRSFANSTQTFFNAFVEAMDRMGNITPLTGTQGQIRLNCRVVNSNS
How it was run: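 HRP (10 μL) combined with test compound (10 μL, 250–1000 μM) and 100 μL TMB. Reaction started with 0.03% (v/v) H2O2. The blue oxidised TMB product was read at 655 nm and % inhibition calculated against uninhibited activity. Sodium azide at 1000 μM served as reference inhibitor. Performed in triplicate.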

[2] = tested on: rat splenic lymphocytes; test: Splenic lymphocyte proliferation with Con-A and HU; format: cell-based; conditions: HU 50 μM, rutin or gallic acid 10 μM, Con-A 5 μg/mL, 48 h, MTT
How it was run: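 Spleens were taken aseptically from control rats into incomplete RPMI and minced through a strainer. Erythrocytes were lysed with 155 mM NH4Cl, 12 mM NaHCO3 and 0.1 mM EDTA, and the cells were washed and resuspended in complete RPMI. Cells were seeded at 2.5 × 10^4 per well, pretreated with test compound plus HU for 1 h at 37 °C, then stimulated with Con-A for 48 h. MTT (2.5 mg/mL, 20 μL) was added for 4 h and absorbance read at 570 nm. Groups were compared by Student's t-test.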

[3] = target: urease from Canavalin ensiformis (jack bean) (Canavalia ensiformis, UniProt P07374); test: Inhibition of urease activity; format: biochemical
Sequence of urease from Canavalin ensiformis (jack bean) (P07374 whole entry, looked up): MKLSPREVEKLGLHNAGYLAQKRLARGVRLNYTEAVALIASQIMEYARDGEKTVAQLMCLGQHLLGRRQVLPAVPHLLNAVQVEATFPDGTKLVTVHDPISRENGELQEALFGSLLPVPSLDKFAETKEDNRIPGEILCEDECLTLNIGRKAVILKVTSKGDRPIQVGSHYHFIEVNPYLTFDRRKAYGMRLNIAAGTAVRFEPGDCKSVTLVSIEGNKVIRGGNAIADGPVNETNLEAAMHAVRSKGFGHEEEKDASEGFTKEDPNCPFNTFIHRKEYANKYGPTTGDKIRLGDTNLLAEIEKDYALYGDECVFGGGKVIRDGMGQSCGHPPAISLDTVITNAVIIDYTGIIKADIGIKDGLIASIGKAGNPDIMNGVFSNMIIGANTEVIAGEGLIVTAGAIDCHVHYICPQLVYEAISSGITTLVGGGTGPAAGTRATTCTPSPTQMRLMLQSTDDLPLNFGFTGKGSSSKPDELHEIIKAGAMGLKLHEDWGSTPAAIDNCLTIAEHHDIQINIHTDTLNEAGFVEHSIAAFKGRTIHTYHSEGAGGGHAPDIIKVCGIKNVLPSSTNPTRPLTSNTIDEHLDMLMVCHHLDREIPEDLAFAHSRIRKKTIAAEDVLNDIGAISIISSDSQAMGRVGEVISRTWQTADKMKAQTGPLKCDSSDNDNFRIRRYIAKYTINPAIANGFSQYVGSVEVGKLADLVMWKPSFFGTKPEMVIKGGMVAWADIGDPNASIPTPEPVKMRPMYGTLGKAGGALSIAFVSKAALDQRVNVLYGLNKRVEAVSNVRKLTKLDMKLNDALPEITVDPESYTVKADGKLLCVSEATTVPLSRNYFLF

[4] = tested on: red blood cells; test: Hemolysis assay on rat RBCs; format: cell-based; conditions: up to 1 mg/mL, 30 min at 37 °C
How it was run: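 Blood from control rats drawn into aqueous EDTA and spun at 8000 rpm for 10 min. RBCs washed three times in PBS (pH 7.4) and diluted 1:10. Diluted cells (100 μL) mixed with 900 μL PBS containing test compound at 0.1 to 1 mg/mL. Blank PBS served as negative control and 1% Triton X-100 as positive control. Incubated 30 min at 37 °C with shaking, spun at 4 °C, supernatant absorbance read at 540 nm. % hemolysis scaled between the PBS and Triton absorbances.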

[5] = tested on: CYP2E1; conditions: cited from earlier work
[6] = rat; cited from earlier work
[7] = tested on: OATP1B3; conditions: read-out: IC50, inhibition of OATP1B3-mediated transport of CCK-8; ref Li et al.; cited from earlier work
[8] = at the concentration range of 250–1000 μM

| IC50 [3] [µM] | inhibition of HRP [1, 8] | Compound | inhibition of HRP ([1]; at a concentration of 1000 μM) [%] | effect on proliferation of lymphocytes [2] | RBCs lysis (% Hb released relative to positive and negative controls) [4] [%] | effect on expression of CYP2E1 [5] | effect on oral exposure of rosuvastatin [6] | IC50 [7] [µM] |
| --- | --- | --- | --- | --- | --- | --- | --- | --- |
| – | – | [N-]=[N+]=[N-].[Na+] [sodium azide, reference compound] | 97 | – | – | – | – | – |
| – | – | NC(=O)NO [HU, Hydroxyurea, reference compound] | – | decreased | – | – | – | – |
| 780 | 40–64% | C[C@@H]1O[C@@H](OC[C@H]2O[C@@H](Oc3c(-c4ccc(O)c(O)c4)oc4cc(O)cc(O)c4c3=O)[C@H](O)[C@@H](O)[C@@H]2O)[C@H](O)[C@H](O)[C@H]1O [rutin, Rutin] | – | no considerable influence | ≤ 5 | enhanced its expression | – | – |
| 635 | 53–70% | O=C(O)c1cc(O)c(O)c(O)c1 [gallic acid] | – | significantly elevated the proliferation of lymphocytes | – | – | augmented the oral exposure of rosuvastatin | 1.6 |
